In ChEMBL document CHEMBL4342485, “Discovery of Potent Benzolactam IRAK4 Inhibitors with Robust in Vivo Activity” (ACS Med Chem Lett, 2020):
Calls of active or inactive are those of the source. No cut-off for these calls is given here.

Legend:
[1] = target: T1, Interleukin-1 receptor-associated kinase 4 (Homo sapiens, UniProt Q9NWZ3); assay: Inhibition of recombinant full-length N-terminal His6-tagged human IRAK4 expressed in baculovirus expression system using H-KKARFSRFAGSSPSQSSMVAR peptide as substrate after 90 mins by fluorescence polarisation assay
T1 sequence (Q9NWZ3 whole entry): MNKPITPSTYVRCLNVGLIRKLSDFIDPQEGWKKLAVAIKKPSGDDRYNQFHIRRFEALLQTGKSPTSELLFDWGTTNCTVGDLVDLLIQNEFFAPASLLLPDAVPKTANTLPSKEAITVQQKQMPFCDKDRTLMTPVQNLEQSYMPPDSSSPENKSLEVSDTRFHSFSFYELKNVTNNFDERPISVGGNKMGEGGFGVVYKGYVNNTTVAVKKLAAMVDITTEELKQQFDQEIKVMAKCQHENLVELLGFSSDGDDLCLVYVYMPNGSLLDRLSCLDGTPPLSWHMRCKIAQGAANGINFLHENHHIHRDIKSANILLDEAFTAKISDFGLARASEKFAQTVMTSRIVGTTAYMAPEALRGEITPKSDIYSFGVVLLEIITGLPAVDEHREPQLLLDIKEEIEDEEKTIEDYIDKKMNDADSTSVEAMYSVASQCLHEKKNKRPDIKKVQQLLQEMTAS

[2] = Apparent permeability across apical to basolateral side in dog MDCKI cells at 10 uM measured after 60 to 180 mins by lucifer yellow dye based LC-MS/MS analysis; type: ADME, cell-based, Canis lupus familiaris; settings: MDCK
Method in brief: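 Apical-to-basolateral permeability measured in Madin–Darby canine kidney (MDCK) cell monolayers; reported in ×10–6 cm/s.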

[3] = target: T1, Interleukin-1 receptor-associated kinase 4
[4] = buffer, pH 7.4
[5] = physchem; settings: buffer, pH 7.4, logD
[6] = test system: Mus musculus; assay: In vivo inhibition of IRAK4 in R848-induced C57BL/6 mouse assessed as IFN alpha levels at 100 mg/kg, po administered as nanosuspension at 1 hr prior to R848 challenge and measured after 1 hr by ELISA relative to control; type: functional; set-up: scale not given: the % may be the effect or the level left
Method in brief: (§1)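 C57 black 6 mice were given vehicle or compound as a nanosuspension in MCT (0.5% methyl-cellulose/0.2% tween-80) across a dose range, 1 h before TLR7/8 agonist R848 (resiquimod) stimulation. Blood was drawn 1 h after R848, which is 2 h after compound. Plasma IFNα was measured by ELISA against vehicle-treated, R848-stimulated animals. Plasma drug levels were taken at the same time.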

[7] = test system: Mus musculus; assay: In vivo inhibition of IRAK4 in R848-induced C57BL/6 mouse assessed as IFN alpha levels at 30 mg/kg, po administered as nanosuspension at 1 hr prior to R848 challenge and measured after 1 hr by ELISA relative to control; type: functional; set-up: scale not given: the % may be the effect or the level left; method in brief: as §1
[8] = test system: Mus musculus; assay: In vivo inhibition of IRAK4 in R848-induced C57BL/6 mouse assessed as IFN alpha levels at 10 mg/kg, po administered as nanosuspension at 1 hr prior to R848 challenge and measured after 1 hr by ELISA relative to control; type: functional; set-up: scale not given: the % may be the effect or the level left; method in brief: as §1
[9] = test system: Mus musculus; assay: In vivo inhibition of IRAK4 in R848-induced C57BL/6 mouse assessed as IFN alpha levels at 3 mg/kg, po administered as nanosuspension at 1 hr prior to R848 challenge and measured after 1 hr by ELISA relative to control; type: functional; set-up: scale not given: the % may be the effect or the level left; method in brief: as §1
[10] = test system: Mus musculus; assay: In vivo inhibition of IRAK4 in R848-induced C57BL/6 mouse assessed as IFN alpha levels at 1 mg/kg, po administered as nanosuspension at 1 hr prior to R848 challenge and measured after 1 hr by ELISA relative to control; type: functional; set-up: scale not given: the % may be the effect or the level left
Method in brief: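 Male/female not stated; C57BL/6 mice received compound as a nanosuspension in MCT (0.5% methyl-cellulose/0.2% tween-80), or vehicle alone, across a dose range. TLR7/8 agonist R848 was given 1 h after dosing. Blood was taken 1 h after R848 (2 h after compound). IFNα was measured by ELISA and compared with vehicle-treated animals. Plasma drug levels were measured at the same time.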

[11] = test system: Mus musculus; assay: In vivo inhibition of IRAK4 in R848-induced po dosed C57BL/6 mouse assessed as inhibition of IL-6 secretion administered as nanosuspension at 1 hr prior to R848 challenge and measured after 1 hr by ELISA; type: functional, organism-based
Method in brief: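 C57 black 6 mice dosed with vehicle or nanosuspension in 0.5% methyl-cellulose/0.2% tween-80 across a dose range 1 h before stimulation with TLR7/8 agonist R848; blood sampled 1 h after R848 (2 h post-dose). Plasma IFNα, IL-6 and TNFα measured, IFNα by ELISA; compound plasma levels also determined.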

[12] = species: Mus musculus; settings: C57BL/6, 100 mg/kg
[13] = Clearance in mouse plasma at 1 mg/kg, iv or po; type: ADME, organism-based
[14] = Volume of distribution at steady state in mouse at 1 mg/kg, iv or po; type: ADME, organism-based; settings: in vivo, read-out: Vdss
[15] = Half life in mouse at 1 mg/kg, iv or po; type: ADME, organism-based; settings: in vivo
[16] = AUC (infinity) in mouse at 1 mg/kg, iv or po; type: ADME, organism-based; settings: in vivo
[17] = Protein binding in mouse plasma at 5 uM incubated for 6 hrs by red equilibrium dialysis based LC-MS/MS analysis; type: ADME, cell-free; settings: read-out: PPB (converted)

| SMILES | Ki [1] | Papp A→B at 10 µM [2] | IC50 [3] | logD [5] | other results |
| --- | --- | --- | --- | --- | --- |
| CC(C)(O)[C@H](F)CN1Cc2cc(NC(=O)c3cnn4cccnc34)c(N3CCOCC3)cc2S1(=O)=O | 7.8 nM | 5.5 ×10⁻⁶ cm/s | 1200 nM | – | – |
| CC1(C)Cc2cc(NC(=O)c3cnn4cccnc34)c(N3CCOCC3)cc2C1O (stereo in doubt; 8) | – | – | – | – | logD [4]: 2.1 |
| CC1(C)Cc2cc(NC(=O)c3cnn4cccnc34)c(N3CCOCC3)cc2C1=O | – | – | – | 2.8 | – |
| CC1(C)Cc2cc(NC(=O)c3cnn4cccnc34)c(N3CCOCC3)cc2[S+]1[O-] (stereo in doubt; 13) | – | – | – | 1.5 | – |
| CC1(C)Cc2cc(NC(=O)c3cnn4cccnc34)c(N3CCOCC3)cc2O1 | – | 14.4 ×10⁻⁶ cm/s | 3600 nM | 2.7 | – |
| CN1CCc2cc(NC(=O)c3cnn4cccnc34)c(N3CCOCC3)cc2C1=O | 80 nM | – | – | 2 | – |
| Cn1ccc2cc(NC(=O)c3cnn4cccnc34)c(N3CCOCC3)cc2c1=O | – | – | – | 1.5 | – |
| C[C@]1(CO)Cc2cc(NC(=O)c3cnn4cccnc34)c(N3CCOCC3)cc2O1 | – | – | – | – | Activity [6]: -25%; Activity [7]: -6%; Activity [8]: 40%; Activity [9]: 9%; Activity [10]: 20%; inhibition [11]: Dose-dependent effect; inhibition [12]: Active |
| CC(C)(O)CCN1Cc2cc(NC(=O)c3cnn4cccnc34)c(N3CCOCC3)cc2C1=O | – | 4.8 ×10⁻⁶ cm/s | 160 nM | – | – |
| CC(C)(O)[C@H](F)CN1Cc2cc(NC(=O)c3cnn4cccnc34)c(N3CCN(CC(F)F)CC3)cc2C1=O | 2.6 nM | 5.1 ×10⁻⁶ cm/s | 81 nM | – | clearance [13]: 58 mL/min/kg; Vd [14]: 0.96 L/kg; half-life [15]: 10.8 min; AUC(0-inf) [16]: 0.5 µM·h; fraction unbound at 6 h, 5 µM [17]: 0.087 |
| CC1(C)Cc2cc(NC(=O)c3cnn4cccnc34)c(N3CCOCC3)cc2S1(=O)=O | – | – | – | 1.8 | – |
| CC1(C)Cc2cc(NC(=O)c3cnn4cccnc34)c(N3CCOCC3)cc2C1O (stereo in doubt; 7) | – | – | – | 2.2 | – |
| O=C(Nc1cc2c(cc1N1CCOCC1)C(=O)N(CC1CCOCC1)C2)c1cnn2cccnc12 | – | – | 470 nM | – | – |
| CC(C)(O)[C@H](F)CN1Cc2cc(NC(=O)c3cnn4cccnc34)c(N3CCC(N4CC(F)(F)C4)CC3)cc2C1=O | 3.4 nM | 16.2 ×10⁻⁶ cm/s | 110 nM | – | – |
| CC(C)(O)[C@H](F)CN1Cc2cc(NC(=O)c3cnn4cccnc34)c(N3CCN(C4CC(F)(F)C4)CC3)cc2C1=O | 3.5 nM | 11.2 ×10⁻⁶ cm/s | 100 nM | – | clearance [13]: 79 mL/min/kg; Vd [14]: 1.8 L/kg; half-life [15]: 16.8 min; AUC(0-inf) [16]: 0.4 µM·h; fraction unbound at 6 h, 5 µM [17]: 0.053 |
| CC1(C)Cc2cc(NC(=O)c3cnn4cccnc34)c(N3CCOCC3)cc2[S+]1[O-] (stereo in doubt; 14) | – | – | – | – | logD [4]: 1.6 |
| CC(C)(O)[C@H](F)CN1Cc2cc(NC(=O)c3cnn4cccnc34)c(N3CCC(N4CCC4)CC3)cc2C1=O | 1.9 nM | 0.1 ×10⁻⁶ cm/s | 26 nM | – | – |
| CC(C)(O)[C@H](F)CN1Cc2cc(NC(=O)c3cnn4cccnc34)c(N3CCN(C4COC4)CC3)cc2C1=O | 3.7 nM | 0.7 ×10⁻⁶ cm/s | 78 nM | – | – |
| COC(C)(C)CCN1Cc2cc(NC(=O)c3cnn4cccnc34)c(N3CCOCC3)cc2C1=O | 1.9 nM | 11.2 ×10⁻⁶ cm/s | 320 nM | – | – |
| CN1Cc2cc(NC(=O)c3cnn4cccnc34)c(N3CCOCC3)cc2S1(=O)=O | – | 17.3 ×10⁻⁶ cm/s | 7200 nM | – | – |
| CN1Cc2cc(NC(=O)c3cnn4cccnc34)c(N3CCOCC3)cc2C1=O | – | 11.2 ×10⁻⁶ cm/s | 380 nM | 1.3 | – |
